Experimental data published in ChEMBL document CHEMBL1649165, “Activity profile in vitro of micafungin against Spanish clinical isolates of common and emerging species of yeasts and molds” (2009).
Converted amounts (≈) assume the structure as drawn.

Legend:
Type in all cases: functional
Candida parapsilosis = experiment: Antimicrobial activity against Candida parapsilosis by broth microdilution method; conditions: Lodderomyces parapsilosis
In short: (§1)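 Clinical isolates from human patients, tested by broth microdilution using the AFST-EUCAST reference procedure for fermentative yeasts. The MIC was read per that reference method.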

Nakaseomyces glabratus = experiment: Antimicrobial activity against Candida glabrata by broth microdilution method; in short: as §1
[1] = test system: Meyerozyma guilliermondii; experiment: Antimicrobial activity against Candida guilliermondii by broth microdilution method; in short: as §1
Kluyveromyces marxianus = experiment: Antimicrobial activity against Candida kefyr by broth microdilution method; in short: as §1
Diutina rugosa = experiment: Antimicrobial activity against Candida rugosa by broth microdilution method; in short: as §1
Wickerhamomyces anomalus = experiment: Antimicrobial activity against Candida pelliculosa by broth microdilution method; conditions: Hansenula anomala; in short: as §1
Torulaspora delbrueckii = experiment: Antimicrobial activity against Candida coliculosa by broth microdilution method; in short: as §1
[Candida] intermedia = Antimicrobial activity against Candida intermedia by broth microdilution method; conditions: Sungouiella intermedia; in short: as §1
[Candida] inconspicua = Antimicrobial activity against Candida inconspicua by broth microdilution method; conditions: Pichia inconspicua; in short: as §1
Magnusiomyces capitatus = experiment: Antimicrobial activity against Dipodascus capitatus by broth microdilution method
Yarrowia lipolytica = experiment: Antimicrobial activity against Yarrowia lipolytica by broth microdilution method
Geotrichum candidum = experiment: Antimicrobial activity against Galactomyces geotrichum by broth microdilution method
Rhodotorula mucilaginosa = experiment: Antimicrobial activity against Rhodotorula mucilaginosa by broth microdilution method
In short: (§2)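 Nonfermentative yeast clinical isolates (Rhodotorula, Trichosporon) tested by broth microdilution. The EUCAST yeast recommendations were followed strictly, with one minor modification to improve growth. MIC was read as the endpoint.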

Trichosporon ovoides = experiment: Antimicrobial activity against Trichosporon ovoides by broth microdilution method; in short: as §2
Trichosporon dermatis = experiment: Antimicrobial activity against Trichosporon dermatis by broth microdilution method; conditions: Cutaneotrichosporon dermatis; in short: as §2
Rhodotorula glutinis = experiment: Antimicrobial activity against Rhodotorula glutinis by broth microdilution method; in short: as §2
Papiliotrema laurentii = experiment: Antimicrobial activity against Cryptococcus laurentii by broth microdilution method
In short: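 Clinical isolates of nonfermentative yeasts, tested by broth microdilution following EUCAST recommendations. The only change from that method was a minor modification to improve growth.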

Aspergillus fumigatus = experiment: Antimicrobial activity against Aspergillus fumigatus by broth microdilution method
In short: (§3)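 Clinical mould isolates, tested by broth microdilution using the AFST-EUCAST reference method for filamentous fungi. For echinocandins, the endpoint was the minimum effective concentration: the lowest drug concentration giving aberrant hyphal growth, read with an inverted microscope.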

Aspergillus terreus = experiment: Antimicrobial activity against Aspergillus terreus by broth microdilution method; in short: as §3
Aspergillus flavus = experiment: Antimicrobial activity against Aspergillus flavus by broth microdilution method; in short: as §3
Aspergillus niger = experiment: Antimicrobial activity against Aspergillus niger by broth microdilution method; in short: as §3
Aspergillus nidulans = experiment: Antimicrobial activity against Aspergillus nidulans by broth microdilution method; in short: as §3
Aspergillus sydowii = experiment: Antimicrobial activity against Aspergillus sydowii by broth microdilution method; in short: as §3
Aspergillus ochraceus = experiment: Antimicrobial activity against Aspergillus ochraceus by broth microdilution method; in short: as §3
Aspergillus sclerotiorum = experiment: Antimicrobial activity against Aspergillus sclerotiorum by broth microdilution method; in short: as §3
Aspergillus glaucus = experiment: Antimicrobial activity against Aspergillus glaucus by broth microdilution method; in short: as §3
Penicillium = experiment: Antimicrobial activity against Penicillium spp. by broth microdilution method
In short: (§4)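 Filamentous fungus clinical isolates tested by the AFST-EUCAST reference broth microdilution method for moulds. For echinocandins, the endpoint was the minimum effective concentration: the lowest drug concentration giving aberrant hyphal growth, read with an inverted microscope.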

Fusarium proliferatum = experiment: Antimicrobial activity against Fusarium proliferatum by broth microdilution method; in short: as §3
Fusarium oxysporum = experiment: Antimicrobial activity against Fusarium oxysporum by broth microdilution method; in short: as §3
Fusarium verticillioides = experiment: Antimicrobial activity against Fusarium verticillioides by broth microdilution method; in short: as §4
Paecilomyces variotii = experiment: Antimicrobial activity against Paecilomyces variotii by broth microdilution method; in short: as §4
Trichoderma = experiment: Antimicrobial activity against Trichoderma spp. by broth microdilution method; in short: as §4
Fusarium equiseti = experiment: Antimicrobial activity against Fusarium equiseti by broth microdilution method; in short: as §3
Fusarium reticulatum = experiment: Antimicrobial activity against Fusarium reticulatum by broth microdilution method; in short: as §4
Lomentospora prolificans = experiment: Antimicrobial activity against Scedosporium prolificans by broth microdilution method; in short: as §4
Alternaria alternata = experiment: Antimicrobial activity against Alternaria alternata by broth microdilution method; in short: as §3
Lewia infectoria = experiment: Antimicrobial activity against Alternaria infectoria by broth microdilution method; in short: as §3
Aureobasidium pullulans = experiment: Antimicrobial activity against Aureobasidium pullulans by broth microdilution method
Hortaea werneckii = experiment: Antimicrobial activity against Hortaea werneckii by broth microdilution method
Rhizopus arrhizus = experiment: Antimicrobial activity against Rhizopus oryzae by broth microdilution method; in short: as §4
[2] = Antimicrobial activity against Rhizopus microsporus by broth microdilution method; in short: as §4

Which results are given for CC[C@H](C)C[C@H](C)CCCCCCCCC(=O)N[C@H]1C[C@@H](O)[C@@H](NCCN)NC(=O)[C@@H]2[C@@H](O)CCN2C(=O)[C@H]([C@H](O)CCN)NC(=O)[C@H]([C@H](O)[C@@H](O)c2ccc(O)cc2)NC(=O)[C@@H]2C[C@@H](O)CN2C(=O)[C@H]([C@@H](C)O)NC1=O [CASPOFUNGIN]?
MIC50 (Candida parapsilosis): 1 µg/mL (≈ 0.915 µM); MIC90 (Candida parapsilosis): 1 µg/mL (≈ 0.915 µM); MIC50 (Nakaseomyces glabratus): 0.12 µg/mL (≈ 0.11 µM); MIC90 (Nakaseomyces glabratus): 0.25 µg/mL (≈ 0.229 µM); MIC50 [1]: 0.5 µg/mL (≈ 0.457 µM); MIC90 [1]: 1 µg/mL (≈ 0.915 µM); MIC50 (Kluyveromyces marxianus): 0.06 µg/mL (≈ 0.0549 µM); MIC90 (Kluyveromyces marxianus): 0.12 µg/mL (≈ 0.11 µM); MIC50 (Diutina rugosa): 0.06 µg/mL (≈ 0.0549 µM); MIC90 (Diutina rugosa): 0.5 µg/mL (≈ 0.457 µM); MIC50 (Wickerhamomyces anomalus): 0.06 µg/mL (≈ 0.0549 µM); MIC90 (Wickerhamomyces anomalus): 0.5 µg/mL (≈ 0.457 µM); MIC50 (Torulaspora delbrueckii): 0.06 µg/mL (≈ 0.0549 µM); MIC90 (Torulaspora delbrueckii): 0.5 µg/mL (≈ 0.457 µM); MIC50 ([Candida] intermedia): 0.06 µg/mL (≈ 0.0549 µM); MIC90 ([Candida] intermedia): 0.5 µg/mL (≈ 0.457 µM); MIC50 ([Candida] inconspicua): 0.06 µg/mL (≈ 0.0549 µM); MIC90 ([Candida] inconspicua): 0.5 µg/mL (≈ 0.457 µM); MIC50 (Magnusiomyces capitatus): > 16 µg/mL; MIC90 (Magnusiomyces capitatus): > 16 µg/mL; MIC50 (Yarrowia lipolytica): 0.5 µg/mL (≈ 0.457 µM); MIC90 (Yarrowia lipolytica): 1 µg/mL (≈ 0.915 µM); MIC50 (Geotrichum candidum): > 16 µg/mL; MIC90 (Geotrichum candidum): > 16 µg/mL; MIC50 (Rhodotorula mucilaginosa): > 16 µg/mL; MIC90 (Rhodotorula mucilaginosa): > 16 µg/mL; MIC50 (Trichosporon ovoides): > 16 µg/mL; MIC90 (Trichosporon ovoides): > 16 µg/mL; MIC50 (Trichosporon dermatis): > 16 µg/mL; MIC90 (Trichosporon dermatis): > 16 µg/mL; MIC50 (Rhodotorula glutinis): > 16 µg/mL; MIC90 (Rhodotorula glutinis): > 16 µg/mL; MIC50 (Papiliotrema laurentii): > 16 µg/mL; MIC90 (Papiliotrema laurentii): > 16 µg/mL; MIC50 (Aspergillus fumigatus): 0.25 µg/mL (≈ 0.229 µM); MIC90 (Aspergillus fumigatus): 0.5 µg/mL (≈ 0.457 µM); MIC50 (Aspergillus terreus): 1 µg/mL (≈ 0.915 µM); MIC90 (Aspergillus terreus): 2 µg/mL (≈ 1.83 µM); MIC50 (Aspergillus flavus): > 16 µg/mL; MIC90 (Aspergillus flavus): > 16 µg/mL; MIC50 (Aspergillus niger): 0.25 µg/mL (≈ 0.229 µM); MIC90 (Aspergillus niger): 0.5 µg/mL (≈ 0.457 µM); MIC50 (Aspergillus nidulans): 0.5 µg/mL (≈ 0.457 µM); MIC90 (Aspergillus nidulans): > 16 µg/mL; MIC50 (Aspergillus sydowii): 0.25 µg/mL (≈ 0.229 µM); MIC90 (Aspergillus sydowii): 1 µg/mL (≈ 0.915 µM); MIC50 (Aspergillus ochraceus): 0.12 µg/mL (≈ 0.11 µM); MIC90 (Aspergillus ochraceus): 0.5 µg/mL (≈ 0.457 µM); MIC50 (Aspergillus sclerotiorum): 0.12 µg/mL (≈ 0.11 µM); MIC90 (Aspergillus sclerotiorum): 0.5 µg/mL (≈ 0.457 µM); MIC50 (Aspergillus glaucus): 0.12 µg/mL (≈ 0.11 µM); MIC90 (Aspergillus glaucus): 0.5 µg/mL (≈ 0.457 µM); MIC50 (Penicillium): 0.25 µg/mL (≈ 0.229 µM); MIC90 (Penicillium): 8 µg/mL (≈ 7.32 µM); MIC50 (Fusarium proliferatum): > 16 µg/mL; MIC90 (Fusarium proliferatum): > 16 µg/mL; MIC50 (Fusarium oxysporum): > 16 µg/mL; MIC90 (Fusarium oxysporum): > 16 µg/mL; MIC50 (Fusarium verticillioides): > 16 µg/mL; MIC90 (Fusarium verticillioides): > 16 µg/mL; MIC50 (Paecilomyces variotii): 0.5 µg/mL (≈ 0.457 µM); MIC90 (Paecilomyces variotii): 4 µg/mL (≈ 3.66 µM); MIC50 (Trichoderma): > 16 µg/mL; MIC90 (Trichoderma): > 16 µg/mL; MIC50 (Fusarium equiseti): > 16 µg/mL; MIC90 (Fusarium equiseti): > 16 µg/mL; MIC50 (Fusarium reticulatum): > 16 µg/mL; MIC90 (Fusarium reticulatum): > 16 µg/mL; MIC50 (Lomentospora prolificans): 8 µg/mL (≈ 7.32 µM); MIC90 (Lomentospora prolificans): > 16 µg/mL; MIC50 (Alternaria alternata): 4 µg/mL (≈ 3.66 µM); MIC90 (Alternaria alternata): > 16 µg/mL; MIC50 (Lewia infectoria): > 16 µg/mL; MIC90 (Lewia infectoria): > 16 µg/mL; MIC50 (Aureobasidium pullulans): 0.25 µg/mL (≈ 0.229 µM); MIC90 (Aureobasidium pullulans): 1 µg/mL (≈ 0.915 µM); MIC50 (Hortaea werneckii): 0.25 µg/mL (≈ 0.229 µM); MIC90 (Hortaea werneckii): 1 µg/mL (≈ 0.915 µM); MIC50 (Rhizopus arrhizus): > 16 µg/mL; MIC90 (Rhizopus arrhizus): > 16 µg/mL; MIC50 [2]: > 16 µg/mL; MIC90 [2]: > 16 µg/mL
